From publication PMC9532722 (Acta Pharmaceutica Sinica. B, 2022)
Values after ≈ are worked out from the molar mass of the structure shown. Values joined by “and” are separate entries in the source; they are usually repeats but may differ in a detail not shown here. Identical values can stand only once. Like-named read-outs stand apart in the source and are kept apart here.

Experiments:
[1] = system: persistent AF canine model; assay: Anti-atrial fibrillatory effect in persistent AF canine model; format: in vivo, beagle dogs
[2] = system: persistent AF canine model; assay: Proarrhythmic risk; format: in vivo, beagle dogs; conditions: 3 mg/kg i.v.; for peak increment of STVQT: at 3 h (dronedarone), 9 h (poyendarone), 1 h (amiodarone), n = 4
[3] = system: canine model of paroxysmal AF; conditions: basic pacing cycle length of 200 ms; cited from earlier work
[4] = Aqueous kinetic solubility; format: physicochemical; conditions: universal aqueous buffer, pH 7.4
Outline: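 Kinetic solubility: test compound from 10 mmol/L DMSO stock diluted into universal aqueous buffer, pH 7.4 (1% DMSO, v/v), then sonicated. Run in 3 filter-plate wells, agitated 24 h at 250 rpm at room temperature and filtered. Filtrate brought to 80:20 buffer/ACN. Solubility estimated from UV absorbance at 300 nm.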

[5] = Effective permeability by PAMPA; format: physicochemical; conditions: pH 7.4
CYP2J2 [6] = biological target: T1, CYP2J2 (Homo sapiens, UniProt P51589); assay: in vitro; format: in vitro ADME
T1 sequence (P51589 1-502): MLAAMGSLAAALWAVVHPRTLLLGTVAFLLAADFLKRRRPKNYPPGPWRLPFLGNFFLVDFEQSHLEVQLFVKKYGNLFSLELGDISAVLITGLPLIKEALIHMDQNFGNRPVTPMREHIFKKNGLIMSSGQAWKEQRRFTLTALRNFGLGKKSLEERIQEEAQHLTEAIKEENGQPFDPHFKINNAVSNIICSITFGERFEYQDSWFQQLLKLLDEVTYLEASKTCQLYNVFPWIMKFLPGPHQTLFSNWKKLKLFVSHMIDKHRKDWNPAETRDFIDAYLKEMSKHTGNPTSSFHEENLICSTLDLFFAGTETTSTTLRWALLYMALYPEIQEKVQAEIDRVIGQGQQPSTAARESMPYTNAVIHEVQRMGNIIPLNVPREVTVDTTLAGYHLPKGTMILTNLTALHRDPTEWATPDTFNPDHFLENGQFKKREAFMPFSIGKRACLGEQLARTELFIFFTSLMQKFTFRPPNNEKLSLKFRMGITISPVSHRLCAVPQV

CYP3A4 [7] = biological target: T2, CYP3A4 (Homo sapiens, UniProt P08684); assay: Metabolic stability, substrate depletion, rCYP3A4; format: in vitro ADME
Outline: (§1)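 Substrate depletion. Test compound at 1 μmol/L incubated with NADPH generating system (NADP+, glucose 6-phosphate, glucose-6-phosphate dehydrogenase) and one enzyme source: human liver microsomes 0.5 mg/mL, rCYP3A4 10 pmol/mL or rCYP3A5 10 pmol/mL. Aliquots at set times quenched in ice-cold ACN with internal standard; parent measured by LC–MS/MS. Percent remaining versus time fitted to one-phase decay for CLint.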

CYP3A5 [8] = biological target: T3, CYP3A5 (Homo sapiens, UniProt P20815); assay: Metabolic stability, substrate depletion, rCYP3A5; format: in vitro ADME
Outline: as §1

[9] = Metabolic stability, substrate depletion, HLM; format: in vitro ADME; conditions: human, human liver microsomes
Outline: as §1

human NaV1.5 channel = human NaV1.5 channel (Homo sapiens, UniProt Q14524); assay: Whole-cell patch clamp, NaV1.5 peak current in transfected HEK293FT cells; format: cell-based
Outline: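 HEK293FT cells grown in DMEM with 10% FBS at 37 °C, 5% CO2. Co-transfected with human NaV1.5 and β1-subunit plasmids; replated on coated coverslips 24 h before recording. Peak INa measured by whole-cell voltage clamp with test compound at 1–10 μmol/L: 5–6 kHz filter, >70% series-resistance compensation, P/4 leak subtraction. IC50 from variable-slope log(inhibitor)–response fit.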

[10] = biological target: human CaV1.2 α1C cardiac isoform (Homo sapiens, UniProt Q13936); assay: Whole-cell patch clamp, CaV1.2 peak current in transfected HEK293FT cells; format: cell-based
hKV11.1 (hERG) channel = hKV11.1 (hERG) channel (Homo sapiens, UniProt Q12809); assay: Whole-cell patch clamp, KV11.1 tail current in transfected HEK293FT cells; format: cell-based
Outline: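 HEK293FT cells grown in DMEM with 10% FBS at 37 °C, 5% CO2. Co-transfected with human KV11.1 and KCNE1 plasmids, then plated on poly-D-lysine coverslips. Test compound applied at 10 nmol/L–1 μmol/L under whole-cell voltage clamp: 1 kHz filter, >70% series-resistance compensation, P/4 leak subtraction. Pulses of 2.5 s from −80 to 20 mV; tail current recorded at −60 mV. IC50 from variable-slope log(inhibitor)–response fit.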

CYP2J2 [11] = biological target: T1, CYP2J2; assay: in vitro; format: biochemical
CYP3A4 [12] = biological target: T2, CYP3A4; assay: Mechanism-based inactivation of CYP3A4, rivaroxaban as probe substrate; format: biochemical
Outline: (§2)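 Two-step inactivation assay. Recombinant CYP3A4 or CYP3A5 (20 pmol/mL) pre-incubated at 37 °C with test compound (0–20 μmol/L) and NADPH system in potassium phosphate buffer. At set times, aliquots diluted 20-fold into rivaroxaban plus NADPH regenerating system and incubated 2 h. ACN quench; rivaroxaban morpholinone product measured by LC–MS/MS. kobs from log % activity versus time; kinact and KI from kobs versus concentration; n = 3, mean ± SEM.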

CYP3A5 [13] = biological target: T3, CYP3A5; assay: Mechanism-based inactivation of CYP3A5, rivaroxaban as probe substrate; format: biochemical
Outline: as §2

CYP2J2 [14] = biological target: T1, CYP2J2; format: biochemical; conditions: CYP2J2-mediated astemizole O-desmethylation
CYP2J2 [15] = biological target: T1, CYP2J2; format: biochemical; conditions: co-incubation 2 h with NADPH
H9c2 cells = assay: Concurrent cytotoxicity and ATP depletion; format: cell-based, rat; conditions: 6 h
hiPSC-CMs = assay: BTB variability in hiPSC-CMs; format: cell-based, human; conditions: hiPSC-CM, 1 μmol/L
Outline: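 Cardiomyocytes from hiPSC made by viral-free reprogramming of human foreskin fibroblasts. Exposed to test compound (0–10 μmol/L); MEA field potentials recorded 5 min at baseline and 5 min after dosing. Successive RR intervals plotted as Poincaré plots, giving SD1 (STVRR) and SD2 (LTVRR). One experiment in triplicate, mean ± SEM; groups compared with control by one-way ANOVA and Dunnett's test.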

[16] = hydrochloride 3 mg/kg i.v., conscious dogs

T3 sequence (P20815 whole entry): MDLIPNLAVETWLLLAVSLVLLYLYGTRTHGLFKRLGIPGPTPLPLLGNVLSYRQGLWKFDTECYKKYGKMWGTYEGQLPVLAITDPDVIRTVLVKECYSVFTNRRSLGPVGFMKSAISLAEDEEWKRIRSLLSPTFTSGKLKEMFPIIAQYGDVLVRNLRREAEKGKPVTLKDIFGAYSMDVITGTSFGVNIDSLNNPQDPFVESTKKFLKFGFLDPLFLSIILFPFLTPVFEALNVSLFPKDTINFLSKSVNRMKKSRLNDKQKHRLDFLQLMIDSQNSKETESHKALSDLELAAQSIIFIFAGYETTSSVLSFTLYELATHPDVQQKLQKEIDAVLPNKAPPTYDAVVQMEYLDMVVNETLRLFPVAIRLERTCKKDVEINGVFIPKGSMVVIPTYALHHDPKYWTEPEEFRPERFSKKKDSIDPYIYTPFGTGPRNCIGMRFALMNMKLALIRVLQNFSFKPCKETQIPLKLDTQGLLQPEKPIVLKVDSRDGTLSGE
T2 sequence (P08684 whole entry): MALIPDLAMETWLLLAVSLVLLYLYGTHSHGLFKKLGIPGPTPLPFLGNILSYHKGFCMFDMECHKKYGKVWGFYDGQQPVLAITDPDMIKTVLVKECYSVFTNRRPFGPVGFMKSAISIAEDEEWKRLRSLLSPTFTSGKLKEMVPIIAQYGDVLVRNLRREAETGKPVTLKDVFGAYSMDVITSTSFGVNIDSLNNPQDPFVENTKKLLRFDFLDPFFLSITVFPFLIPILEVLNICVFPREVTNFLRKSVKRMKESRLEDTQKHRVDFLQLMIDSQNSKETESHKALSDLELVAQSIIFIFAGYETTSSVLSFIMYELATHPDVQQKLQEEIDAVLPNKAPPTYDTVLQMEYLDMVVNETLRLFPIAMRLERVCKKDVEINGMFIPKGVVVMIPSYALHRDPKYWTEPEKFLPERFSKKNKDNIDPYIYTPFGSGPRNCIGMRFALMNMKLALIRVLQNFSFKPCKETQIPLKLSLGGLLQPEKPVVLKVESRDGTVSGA
hKV11.1 (hERG) channel, sequence (Q12809 whole entry): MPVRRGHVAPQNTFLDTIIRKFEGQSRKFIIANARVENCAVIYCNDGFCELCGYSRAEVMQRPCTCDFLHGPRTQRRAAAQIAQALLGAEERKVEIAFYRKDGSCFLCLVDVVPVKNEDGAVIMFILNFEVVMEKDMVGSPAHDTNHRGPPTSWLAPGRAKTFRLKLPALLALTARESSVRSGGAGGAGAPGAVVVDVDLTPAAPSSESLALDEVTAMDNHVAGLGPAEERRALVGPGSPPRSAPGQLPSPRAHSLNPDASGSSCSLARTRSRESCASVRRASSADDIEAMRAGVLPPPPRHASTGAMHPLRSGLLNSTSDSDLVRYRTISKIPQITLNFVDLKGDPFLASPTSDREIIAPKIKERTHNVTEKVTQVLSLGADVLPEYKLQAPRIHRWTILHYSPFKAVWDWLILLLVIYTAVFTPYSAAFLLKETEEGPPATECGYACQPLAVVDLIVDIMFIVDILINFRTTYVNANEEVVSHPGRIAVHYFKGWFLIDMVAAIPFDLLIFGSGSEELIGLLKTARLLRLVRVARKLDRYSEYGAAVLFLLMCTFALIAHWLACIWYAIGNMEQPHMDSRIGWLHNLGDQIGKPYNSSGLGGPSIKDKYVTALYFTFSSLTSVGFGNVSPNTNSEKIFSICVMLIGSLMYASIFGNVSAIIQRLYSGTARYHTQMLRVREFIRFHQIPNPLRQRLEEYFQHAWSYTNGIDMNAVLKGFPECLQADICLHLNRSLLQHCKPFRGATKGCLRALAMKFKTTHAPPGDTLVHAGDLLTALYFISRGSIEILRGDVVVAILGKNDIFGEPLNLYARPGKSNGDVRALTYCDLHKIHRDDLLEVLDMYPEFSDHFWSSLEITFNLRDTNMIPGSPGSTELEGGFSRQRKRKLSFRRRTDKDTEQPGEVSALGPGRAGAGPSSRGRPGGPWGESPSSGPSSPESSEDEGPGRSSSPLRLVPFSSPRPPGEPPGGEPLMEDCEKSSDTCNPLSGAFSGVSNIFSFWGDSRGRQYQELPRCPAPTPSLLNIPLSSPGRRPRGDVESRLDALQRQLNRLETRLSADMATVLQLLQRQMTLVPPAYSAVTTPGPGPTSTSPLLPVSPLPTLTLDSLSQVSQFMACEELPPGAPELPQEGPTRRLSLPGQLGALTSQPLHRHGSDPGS
human NaV1.5 channel, sequence (Q14524 whole entry): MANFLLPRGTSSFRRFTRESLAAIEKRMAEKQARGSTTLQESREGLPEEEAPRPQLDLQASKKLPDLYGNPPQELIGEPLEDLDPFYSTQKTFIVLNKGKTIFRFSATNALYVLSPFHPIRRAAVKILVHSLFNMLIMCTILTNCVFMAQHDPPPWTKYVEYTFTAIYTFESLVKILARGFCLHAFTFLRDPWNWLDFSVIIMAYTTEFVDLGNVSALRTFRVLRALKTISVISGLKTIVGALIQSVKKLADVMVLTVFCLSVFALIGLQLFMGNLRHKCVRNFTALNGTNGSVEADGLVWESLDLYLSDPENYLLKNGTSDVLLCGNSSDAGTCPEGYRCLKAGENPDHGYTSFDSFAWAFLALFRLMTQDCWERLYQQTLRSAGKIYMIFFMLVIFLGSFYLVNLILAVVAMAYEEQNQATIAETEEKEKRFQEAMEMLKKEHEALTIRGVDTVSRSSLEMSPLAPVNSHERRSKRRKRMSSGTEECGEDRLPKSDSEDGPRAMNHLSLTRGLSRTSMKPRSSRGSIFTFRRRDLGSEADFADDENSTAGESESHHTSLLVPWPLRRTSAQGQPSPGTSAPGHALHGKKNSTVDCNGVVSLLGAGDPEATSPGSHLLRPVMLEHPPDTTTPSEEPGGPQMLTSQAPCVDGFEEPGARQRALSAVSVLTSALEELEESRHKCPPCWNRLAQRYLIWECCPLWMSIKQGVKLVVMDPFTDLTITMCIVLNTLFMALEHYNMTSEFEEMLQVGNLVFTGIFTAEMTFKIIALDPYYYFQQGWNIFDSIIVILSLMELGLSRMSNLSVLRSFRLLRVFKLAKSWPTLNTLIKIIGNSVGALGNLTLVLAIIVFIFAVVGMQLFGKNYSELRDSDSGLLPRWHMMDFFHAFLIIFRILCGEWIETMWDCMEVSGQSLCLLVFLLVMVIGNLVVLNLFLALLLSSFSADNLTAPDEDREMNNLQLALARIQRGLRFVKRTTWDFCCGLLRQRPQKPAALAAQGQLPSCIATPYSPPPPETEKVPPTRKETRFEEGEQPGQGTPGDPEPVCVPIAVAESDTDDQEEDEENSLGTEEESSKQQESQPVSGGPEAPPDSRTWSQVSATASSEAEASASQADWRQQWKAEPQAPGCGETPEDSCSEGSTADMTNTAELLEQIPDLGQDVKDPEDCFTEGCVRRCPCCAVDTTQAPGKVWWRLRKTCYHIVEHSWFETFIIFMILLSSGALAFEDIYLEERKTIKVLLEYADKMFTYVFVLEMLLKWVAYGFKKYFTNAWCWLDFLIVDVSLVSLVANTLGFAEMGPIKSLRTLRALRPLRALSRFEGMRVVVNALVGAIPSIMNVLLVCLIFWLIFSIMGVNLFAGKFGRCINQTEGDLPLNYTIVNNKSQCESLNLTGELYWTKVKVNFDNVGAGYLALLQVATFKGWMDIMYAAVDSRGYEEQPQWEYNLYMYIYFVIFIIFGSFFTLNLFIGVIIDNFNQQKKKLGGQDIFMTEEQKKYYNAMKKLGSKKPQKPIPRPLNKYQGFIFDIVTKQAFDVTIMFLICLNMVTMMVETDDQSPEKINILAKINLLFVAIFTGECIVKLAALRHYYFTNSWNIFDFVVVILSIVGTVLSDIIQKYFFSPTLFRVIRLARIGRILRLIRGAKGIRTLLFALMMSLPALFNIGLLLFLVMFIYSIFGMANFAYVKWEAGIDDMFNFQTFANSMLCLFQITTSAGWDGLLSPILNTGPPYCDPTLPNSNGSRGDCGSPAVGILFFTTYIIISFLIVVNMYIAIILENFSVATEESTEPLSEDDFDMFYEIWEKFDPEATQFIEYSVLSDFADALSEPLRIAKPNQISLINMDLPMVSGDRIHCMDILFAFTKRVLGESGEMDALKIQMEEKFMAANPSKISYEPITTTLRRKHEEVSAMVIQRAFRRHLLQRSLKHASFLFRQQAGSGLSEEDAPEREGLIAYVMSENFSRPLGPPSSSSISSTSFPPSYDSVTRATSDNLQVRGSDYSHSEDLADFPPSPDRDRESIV

CCCCc1oc2ccccc2c1C(=O)c1cc(I)c(OCCN(CC)CC)c(I)c1 [Amiodarone]
spontaneous AF recurrence, time after the termination of AF ([1]; hydrochloride 3 mg/kg i.v., animal #1): 5.2 h | time of AF termination after the start of administration (individual animals) [1, 16]: 7.7 h and 5.9 h | peak increment of STVQT [2]: 1.05 ± 0.41 ms | atrial effective refractory period prolongation [3]: -3 ms | inter-atrial conduction time prolongation [3]: +1 ms

CCCCc1oc2ccc(NS(C)(=O)=O)cc2c1C(=O)c1ccc(OCCCN(CCCC)CCCC)cc1 [Dronedarone]
solubility at 24 h [4]: 3.22 ± 0.34 µg/mL (≈ 5.78 µM) | Papp at 16 h [5]: 34.6 nm/s | half-life at 1 μmol/L (CYP2J2 [6]; human, recombinant enzyme): 3.95 min | Intrinsic clearance, CLint (CYP2J2 [6]; rCYP2J2): 0.88 µL/min/pmol | half-life at 1 μmol/L (CYP3A4 [7]; human, recombinant CYP3A4 (rCYP3A4)): 8.05 min | Intrinsic clearance, CLint (CYP3A4 [7]; rCYP3A4): 0.86 µL/min/pmol | half-life at 1 μmol/L (CYP3A5 [8]; human, recombinant CYP3A5 (rCYP3A5)): 12.2 min | Intrinsic clearance, CLint (CYP3A5 [8]; rCYP3A5): 0.57 µL/min/pmol | half-life at 1 μmol/L [9]: 10.4 min | microsomal CLint at 1 μmol/L [9]: 13.3 µL/min/mg | IC50 (human NaV1.5 channel): 3.41 µM | IC50 [10]: 1.96 µM | IC50 (hKV11.1 (hERG) channel): 0.16 µM | kinact/KI (CYP2J2 [11]; CYP2J2, rivaroxaban substrate): 7.85e-05 M⁻¹ s⁻¹ | KI (CYP2J2 [11]; CYP2J2, rivaroxaban substrate, mean ± SEM): 8.47 ± 3.96 µM | kinact (CYP2J2 [11]; human): 0.000667 s⁻¹ | MBI of CYP2J2-mediated rivaroxaban hydroxylation (in words) (CYP2J2 [11]; rivaroxaban as probe substrate): potently inactivated | kinact/KI (CYP3A4 [12]): 8.42e-05 M⁻¹ s⁻¹ | kinact/KI (CYP3A4 [12]; as printed in text): 83.3 M⁻¹ s⁻¹ | KI (CYP3A4 [12]; mean ± SEM): 5.3 ± 2.95 µM | kinact/KI (CYP3A5 [13]; CYP3A5, rivaroxaban substrate): 0.000121 M⁻¹ s⁻¹ | KI (CYP3A5 [13]; CYP3A5, rivaroxaban substrate, mean ± SEM): 4.44 ± 1.76 µM | kinact (CYP3A5 [13]; human, recombinant CYP3A5 (rCYP3A5), probe rivaroxaban): 0.000538 s⁻¹ | kinact/KI (CYP2J2 [14]): 8300 M⁻¹ s⁻¹ | inhibition of CYP2J2-mediated AA metabolism to EETs (in words) (CYP2J2 [15]): inhibits CYP2J2-mediated AA metabolism in a concentration-dependent manner | fold higher cytotoxicity than poyendarone (H9c2 cells): 22 fold | fold more potent decrease of intracellular ATP than poyendarone (H9c2 cells): 13 fold | long-term variability (LTVRR), fold compared to poyendarone (hiPSC-CMs): 3 fold | short-term variability (STVRR), fold compared to poyendarone (hiPSC-CMs): 4 fold | animals in which persistent AF was terminated ([1]; hydrochloride 3 mg/kg i.v. over 30 s, conscious dogs, 21 h observation): 2 out of 4 | time of AF termination after the start of administration (individual animals) [1, 16]: 5.2 h and 10.6 h | period after administration with increased STVQT [2]: 0.5 to 12 h | STVQT relative to the critical border for early afterdepolarization ([2]; throughout observation period): intermittently elevated STVQT | peak increment of STVQT [2]: 3.06 ± 0.80 ms | atrial effective refractory period prolongation [3]: +4 ms | inter-atrial conduction time prolongation [3]: +13 ms
